Experimental data: ChEMBL document CHEMBL1123247, “Nucleoside conjugates. 7. Synthesis and antitumor activity of 1-beta-D-arabinofuranosylcytosine conjugates of ether lipids” (J Med Chem, 1986)
Several values for one entry are separate records, joined by “and”; a condition that tells them apart may be missing. Identical values can stand only once.

Assays:
L1210 [1] = test: Antitumor activity was determined against the ip implanted L1210 leukemia in mice by median survival time at 128 and 262 mg/kg (treatment of 1qd schedule) dosage; 8.0/8.0; details: route intraperitoneal
L1210 [2] = test: Antitumor activity was determined against the ip implanted L1210 leukemia in mice by range in survival days at 128 and 262 mg/kg (treatment of 1qd schedule) dosage; Range is 7-8; assay type: functional, Mus musculus; details: route intraperitoneal
Procedure, shortened: (§1)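 DBA/2J mice, 23-28 g, in groups of 6, were inoculated ip with 1×10^6 L1210 cells on day 0. Dosing was ip starting 24 h later on the stated daily schedules. Conjugates were given as sonicated solutions and reference prodrugs as suspensions in 0.9% NaCl with 0.5% Tween-80. Mice were observed daily until death or 45 days. Median survival T/C was calculated from survivors per NCI protocols.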

L1210 [3] = test: Antitumor activity against the ip implanted L1210 leukemia in mice expressed as optimal dose (1-5qd treatment schedule) required to produce greatest increase in life span was determined; assay type: functional, Mus musculus
Procedure, shortened: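 DBA/2J mice, groups of 6 (23-28 g), were inoculated ip with 1 × 10^6 L1210 cells on day 0. Dosing was ip from 24 h, in 0.9% NaCl with 0.5% Tween-80 (sonicated solution or suspension). Mice were observed daily until death or day 45. Median survival T/C followed NCI protocols, and ILS = (T/C − 1) × 100. Active range means doses giving ILS ≥25%; optimal dose means greatest ILS.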

L1210 [4] = test: Antitumor activity was determined against the ip implanted L1210 leukemia in mice by change in […] at 32 and 66 mg/kg (treatment of 1-5qd schedule) dosage; assay type: functional, Mus musculus; details: route intraperitoneal
Procedure, shortened: (§2)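 DBA/2J mice, 6 per group (wt 23-28 g), inoculated ip with 1×10^6 L1210 cells on day 0. Treatment was given ip in 0.9% NaCl with 0.5% Tween-80, starting 24 h later. Weight change was taken on day 8. Mice were observed daily until death or 45 days. Median survival T/C and %ILS = (T/C − 1) × 100 came from survivors per NCI protocols, and 45-day survivors were counted.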

L1210 [5] = test: Antitumor activity was determined against the ip implanted L1210 leukemia in mice by percent increase in life span at 32 and 66 mg/kg (treatment of 1-5qd schedule) dosage; assay type: functional, Mus musculus; details: route intraperitoneal
Procedure, shortened: (§3)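 DBA/2J mice in groups of 6 (wt 23-28 g) were inoculated ip with 1×10^6 L1210 cells on day 0. Dosing was ip from 24 h, in 0.9% NaCl with 0.5% Tween-80 (conjugates sonicated), across a range of doses. Mice were observed daily until death or 45 days. Median T/C was computed from survivors per NCI protocols, and ILS = (T/C − 1)×100.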

L1210 [6] = test: Antitumor activity was determined against the ip implanted L1210 leukemia in mice by percent increase in life span at 128 and 262 mg/kg (treatment of 1qd schedule) dosage; assay type: functional, Mus musculus; details: route intraperitoneal
Procedure, shortened: as §3

L1210 [7] = test: Antitumor activity was determined against the ip implanted L1210 leukemia in mice by 45-day survivors in mice at 32 and 66 mg/kg (treatment of 1-5qd schedule) dosage; assay type: functional, Mus musculus; details: route intraperitoneal
Procedure, shortened: as §3

L1210 [8] = test: Antitumor activity was determined against the ip implanted L1210 leukemia in mice by 45-day survivors in mice at 128 and 262 mg/kg (treatment of 1qd schedule) dosage; assay type: functional, Mus musculus; details: route intraperitoneal
Procedure, shortened: as §3

L1210 [9] = test: Antitumor activity was determined against the ip implanted L1210 leukemia in mice by range in survival days at 32 and 66 mg/kg (treatment of 1-5qd schedule) dosage; Range is 10-12; assay type: functional, Mus musculus; details: route intraperitoneal
Procedure, shortened: as §1

L1210 [10] = test: Antitumor activity was determined against the ip implanted L1210 leukemia in mice by change in […] at 128 and 262 mg/kg (treatment of 1qd schedule) dosage; assay type: functional, Mus musculus; details: route intraperitoneal
Procedure, shortened: as §2

L1210 [11] = test: Antitumor activity was determined against the ip implanted L1210 leukemia in mice by percent median survival rate (treated/control) at 32 and 66 mg/kg (treatment of 1-5qd schedule) dosage; Range is 11.0/8.0; assay type: functional, Mus musculus; details: route intraperitoneal
Procedure, shortened: as §1

P388 [12] = test: Antitumor activity was determined against the ip implanted P388 leukemia in mice by 45-day survivors in mice at 300 mg/kg (1 qd treatment schedule) dosage; assay type: functional, Mus musculus; details: route intraperitoneal
Procedure, shortened: (§4)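 DBA/2J mice, 23-33 g, in groups of 6, were inoculated ip with 1×10^6 P388 cells on day 0. Dosing was ip from 24 h on the stated schedules, in 0.9% NaCl with 0.5% Tween-80 (sonicated solution or suspension). Survival was followed daily until death or 45 days. Median T/C was calculated from survivors per NCI protocols, with ILS = (T/C − 1) × 100.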

P388 [13] = test: Antitumor activity was determined against the ip implanted P388 leukemia in mice by percent increase in life span at 60 mg/kg (1-5qd treatment schedule) dosage; assay type: functional, Mus musculus; details: route intraperitoneal
Procedure, shortened: as §4

P388 [14] = test: Antitumor activity was determined against the ip implanted P388 leukemia in mice by 45-day survivors in mice at 60 mg/kg (1-5qd treatment schedule) dosage; assay type: functional, Mus musculus; details: route intraperitoneal
Procedure, shortened: as §4

P388 [15] = test: Antitumor activity against the ip implanted P388 leukemia in mice expressed as optimal dose (1-5qd treatment schedule) required to produce greatest increase in life span was determined; assay type: functional, Mus musculus; set-up: unit: mg/kg
Procedure, shortened: (§5)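 P388 leukemia: 1 × 10^6 cells were given ip on day 0 to DBA/2J mice, groups of 6 (23-33 g). Treatment was ip from 24 h after inoculation, vehicle 0.9% NaCl with 0.5% Tween-80. Mice were observed daily until death or 45 days. Median survival T/C was calculated from survivors per NCI protocols, and ILS = (T/C − 1) × 100. Active range means doses giving ILS ≥25%; optimal dose means greatest ILS.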

P388 [16] = test: Antitumor activity was determined against the ip implanted P388 leukemia in mice by percent increase in life span at 133 mg/kg (treatment of 1,5,9qd schedule) dosage; assay type: functional, Mus musculus; details: route intraperitoneal
Procedure, shortened: as §4

P388 [17] = test: Antitumor activity was determined against the ip implanted P388 leukemia in mice by percent median survival rate (treated/control) at 60 mg/kg (1-5qd treatment schedule) dosage; >45.0/11.5; assay type: functional, Mus musculus; details: route intraperitoneal
P388 [18] = test: Antitumor activity was determined against the ip implanted P388 leukemia in mice by range in survival days at 300 mg/kg (1 qd treatment schedule) dosage; Range is 39->45; assay type: functional, Mus musculus; details: route intraperitoneal
P388 [19] = test: Antitumor activity was determined against the ip implanted P388 leukemia in mice by percent median survival rate (treated/control) at 133 mg/kg (treatment of 1,5,9qd schedule) dosage; >45.0/11.5; assay type: functional, Mus musculus; details: route intraperitoneal
P388 [20] = test: Antitumor activity against ip implanted P388 leukemia in mice expressed as active dose range (1 qd treatment schedule) required to produce increase in life span by >25% was determined; Range is 200-400; assay type: functional, Mus musculus
Procedure, shortened: as §5

P388 [21] = test: Antitumor activity against ip implanted P388 leukemia in mice expressed as active dose range (1,5,9qd treatment schedule) required to produce increase in life span by >25% was determined; Range is 100-167; assay type: functional, Mus musculus
Procedure, shortened: as §5

P388 [22] = test: Antitumor activity was determined against the ip implanted P388 leukemia in mice by percent median survival rate (treated/control) at 300 mg/kg (1 qd treatment schedule) dosage; >45.0/11.0; assay type: functional, Mus musculus; details: route intraperitoneal
P388 [23] = test: Antitumor activity was determined against the ip implanted P388 leukemia in mice by percent increase in life span at 300 mg/kg (1 qd treatment schedule) dosage; assay type: functional, Mus musculus; details: route intraperitoneal
Procedure, shortened: as §4

P388 [24] = test: Antitumor activity was determined against the ip implanted P388 leukemia in mice by 45-day survivors in mice at 133 mg/kg (treatment of 1,5,9qd schedule) dosage; assay type: functional, Mus musculus; details: route intraperitoneal
Procedure, shortened: as §4

P388 [25] = test: Antitumor activity was determined against the ip implanted P388 leukemia in mice by change in […] at 133 mg/kg (treatment of 1,5,9qd schedule) dosage; assay type: functional, Mus musculus; details: route intraperitoneal
Procedure, shortened: (§6)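 P388 leukemia, 1×10^6 cells implanted ip on day 0 into DBA/2J mice, groups of 6 (wt 23-33 g). Dosing ip started 24 h post-inoculation, vehicle 0.9% NaCl containing 0.5% Tween-80. Animals were observed daily until death or 45 days. Outputs were weight change, median survival T/C from survivors per NCI protocols, and %ILS = (T/C − 1) × 100.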

P388 [26] = test: Antitumor activity against ip implanted P388 leukemia in mice expressed as active dose range (1-5qd treatment schedule) required to produce increase in life span by >25% was determined; Range is 40-80; assay type: functional, Mus musculus
Procedure, shortened: as §5

P388 [27] = test: Antitumor activity was determined against the ip implanted P388 leukemia in mice by change in […] at 60 mg/kg (1-5qd treatment schedule) dosage; assay type: functional, Mus musculus; details: route intraperitoneal
Procedure, shortened: as §6

P388 [28] = test: Antitumor activity was determined against the ip implanted P388 leukemia in mice by change in […] at 300 mg/kg (1 qd treatment schedule) dosage; assay type: functional, Mus musculus; details: route intraperitoneal
Procedure, shortened: as §6

P388 [29] = test: Antitumor activity against the ip implanted P388 leukemia in mice expressed as optimal dose (1 qd treatment schedule) required to produce greatest increase in life span was determined; assay type: functional, Mus musculus
Procedure, shortened: as §5

P388 [30] = test: Antitumor activity against the ip implanted P388 leukemia in mice expressed as optimal dose (1,5,9qd treatment schedule) required to produce greatest increase in life span was determined; assay type: functional, Mus musculus; set-up: unit: mg/kg
Procedure, shortened: as §5

For `CCCCCCCCCCCCCCCCCCOCC(COP(=O)(O)O)OC(=O)CCCCCCCCCCCCCCC.Nc1ccn([C@@H]2O[C@H](COP(=O)(O)O)[C@@H](O)[C@@H]2O)c(=O)n1` (racemic), the median survival time (L1210 [1]) was 8 days, the Range (L1210 [2]) was 7 and the Optimal dose (L1210 [3]) was 32 mg and 66 mg. The Weight change (L1210 [4]) was 3.5 g mouse-1, the ILS (L1210 [5]) was 38 and the ILS (L1210 [6]) was 0. It also gave a Survivors (L1210 [7]) of 0, a Survivors (L1210 [8]) of 0 and a Range (L1210 [9]) of 10. It also gave a Weight change (L1210 [10]) of 3.2 g mouse-1 and a median survival time (L1210 [11]) of 11 days.

In the case of `CCCCCCCCCCCCCCCC(=O)OCC(COP(=O)(O)OP(=O)(O)OC[C@H]1O[C@@H](n2ccc(N)nc2=O)[C@@H](O)[C@@H]1O)OC(=O)CCCCCCCCCCCCCCC` (mixture of isomers), the Survivors (P388 [12]) is reported as 4, the ILS (P388 [13]) is reported as greater than 291 and the Survivors (P388 [14]) is reported as 6. For the same molecule, the Optimal dose (P388 [15]) was 60 mg, the ILS (P388 [16]) was greater than 291 and the T/C (P388 [17]) was greater than 45%. The Range (P388 [18]) was 39, the T/C (P388 [19]) was greater than 45% and the Active dose range (P388 [20]) was 200 mg/kg/day. The Active dose range (P388 [21]) was 100 mg/kg/day, the T/C (P388 [22]) was greater than 45% and the ILS (P388 [23]) was greater than 309. For the same molecule, the Survivors (P388 [24]) was 6, the Weight change (P388 [25]) was 0.37 g mouse-1 and the Active dose range (P388 [26]) was 40 mg/kg/day. It also gave a Weight change (P388 [27]) of -3.27 g mouse-1, a Weight change (P388 [28]) of -1.7 g mouse-1 and an Optimal dose (P388 [29]) of 300 mg/kg/day. It also gave an Optimal dose (P388 [30]) of 133 mg.
